Rows were chosen to be rich in hits. Some 5.4% of all compounds tested hit in one or more screens of this group.
Rev-RRE block: HIV-1 Rev-RRE binding inhibitors, primary screen, biochemical, FRET, protein-RNA interaction; Rev peptide-RRE RNA binding; hit rate 0.79% among 97,000; AID 704, 2007; P05866; inhibition, % at 8 µM;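 active means inhibition above the screen-wide mean plus 3 SD, cut at about 35% in these data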;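 further: 0% = median DMSO wells and 100% = median Neomycin B control wells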
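Test system – labelled RRE RNA duplex and labelled Rev peptide · Signal – fluorescein-to-Cy5 FRET, 480 nm excitation · Evaluation – % inhibition of FRET ratio versus controls · Benchmarks – DMSO low control, neomycin B high control · Incubation – 5 min RNA-compound premix plus 15 min binding step, 25 °C · Medium – HEPES pH 7.5 salt buffer with EDTA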
EphB4 ephrin blk: EphB4-ephrin-B2 interaction antagonists, primary screen, biochemical, TNYL-RAW peptide probe, fluorescence polarization | Ephrin type-B receptor 4 (Homo sapiens), P54760 | EphB4 LBD / TNYL-RAW-Alexa532 peptide | inhibition, % at 7 µM | hit rate 0.15% among 97,000 | AID 720, 2007;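 active means inhibition above the screen-wide mean inhibition plus 3 SD, cut at about 15% in these data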;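 further: 0% = DMSO wells and 100% = excess unlabeled TNYL-RAW peptide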
DAT uptake mod: changed hDAT dopamine uptake under cocaine IC80, either direction, primary screen, cocaine antagonist project, cell-based, LLC-PK1 hDAT, [14C]-dopamine uptake, MLSMR; LLC-PK1 hDAT cells, [14C]-dopamine uptake with cocaine IC80; actives deviate in either direction; B-score at 10 µM; hit rate 1.3% among 110,000; AID 449768, 2010;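 active means Z score or B-score, a plate-position-corrected score, falls beyond the plate's 99.7% confidence bounds, in either direction; inactive means both scores lie inside the 99.7% bounds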;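 further: scored against the spread of the other compound wells on the same plate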
Cav3 T inh: Cav3.2 calcium influx blockers – cell-based, Fluo-4 calcium fluorescence, FDSS, MLSMR library, primary screen; Cav3.2-expressing cells; hits give low values; B-score at 10 µM; hit rate 4% among 100,000;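 active means single-dose well whose peak fluorescence ratio is a statistical outlier from its plate by either plate-standardised score or position-corrected B-score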
An asterisk follows results filed as active; . = no result given; [ ] = another dose, or the depositor's remark.

SMILES	Rev-RRE block	EphB4 ephrin blk	DAT uptake mod	Cav3 T inh
C=CCNc1nnc(SC2CC(=O)N(c3ccc(OCCC)cc3)C2=O)s1 (stereo unspecified)	2.4	-2.2	-0.025	3.3*
CC(C)(C)n1nnnc1C(c1cccs1)N(Cc1ccccc1)Cc1cccnc1 (stereo unspecified)	1.2	-14.9	1.36	-4.57*
COc1ccccc1OC(=O)c1cc(Cl)nc2ccccc12	3.2	-2.4	-1.03	-1.7
O=C(Nc1ccccc1)c1cccnc1N1CCCC1	10.3	-4.4	-0.733	-0.454
COc1ccc(C)cc1S(=O)(=O)N(CC(=O)N1CCCC1)c1ccccc1	1.1	0.2	-0.0968	1.28
Cc1noc(C)c1CSc1nc2ccccc2n1CCc1ccccc1	1.5	-1.4	0.381	-4.14*
Cc1c(C(=O)NN2CCCCC2)nn(-c2ccc(Cl)cc2Cl)c1-c1ccc(I)cc1	.	.	0.147	-4.91*
CCCC(C)NC(=O)c1nc(-c2ccccc2)n(-c2ccccc2)n1 (stereo unspecified)	16.6	1.3	1.11	-4.86*
O=C(CSC1=NCCS1)N1CCN(c2ccc(Cl)cc2)CC1	3.3	-5.6	2.65*	0.267
CCN(C(=O)CCc1nc(-c2ccc(OC)cc2)no1)c1cc(OC)ccc1OC	13.3	-2.2	0.273	-6.54*
CC(=O)c1cc(NC(=O)c2ccc(Cl)cc2)c(=O)oc1/C=C/N(C)C	129.5*[fluorescence artefact?]	-1.0	-1.04	-2.89
CCCCCN=Cc1c(C)[nH]n(-c2nc3ccccc3s2)c1=O	9.7	-2.4	2.51*	0.486
CCOc1ccccc1NC(=O)CCN1CCN(S(=O)(=O)c2ccc(Br)cc2)CC1	4.3	7.0	-0.0409	.
N#Cc1c(N)nc2c3c(sc(=N)c2c1N)NC(=O)CC3c1c(F)cccc1Cl (stereo unspecified)	24.3	3.7	0.485	0.872
O=C(Nc1cc(C(F)(F)F)ccc1N1CCOCC1)C1Cc2ccccc2CN1C(=O)c1ccco1 (stereo unspecified)	17.7	3.7	-0.333	-8.81*
Cc1cc(N2CCOCC2)nc(-c2ccc([N+](=O)[O-])cc2)n1	-1.6	-7.2	.	.
CC(Sc1nnc(Cc2cccs2)n1C1CCCCC1)C(=O)N1CCc2ccccc21 (stereo unspecified)	0.9	1.8	1.5	-6.53*
Cc1ccc2c(n1)CC(C)(C)CC2=O	7.7	-1.6	-0.391	-0.192
CN(C)CCNc1oc(COc2ccc(Cl)cc2Cl)nc1C#N	16.2	-2.4	-0.203	0.35
FC(F)(F)c1cc(C(F)(F)F)c2ccc(N3CCN(c4ccc(Cl)cc4)CC3)nc2n1	19.2	-7.5	-0.337	-7.03*
COc1ccc2nc(NC(=S)N(C)C)sc2c1	5.3	8.3	0.597	-0.165
CCCc1nnc(SCc2ccc(C(=O)OC)o2)n1N	9.9	39.2*[fluorescence artefact?]	-0.0525	0.278
O=C(Cn1nnc(-c2ccc(CN3CCOCC3)cc2)n1)Nc1nc(-c2ccccc2)cs1	6.4	-3.6	-9.61*	0.0794
CCC(CC)c1nnc(NC(=O)CCCN2C(=O)c3ccccc3C2=O)s1	5.0	-0.3	1.05	1.09
CCC(C)Nc1nc(-c2cccc(OC)c2O)nc2ccccc12 (stereo unspecified)	2.2	2.1	3.66*	0.662
SMILES	Rev-RRE block	EphB4 ephrin blk	DAT uptake mod	Cav3 T inh
N#CC1=C(SCC(=O)NC23CC4CC(CC(C4)C2)C3)NC(=O)C(C#N)C12CCCCC2 (stereo unspecified)	-2.1	5.3	-0.83	-3.21*
COc1cccc(CNC(=O)C(=O)NCC2CCCO2)c1 (stereo unspecified)	10.2	4.0	0.00825	2.15
COCCn1c(SCC(=O)Nc2ccc(S(N)(=O)=O)cc2)nc2ccccc21	3.2	-6.9	0.235	0.821
O=C(c1ccccc1Oc1ccccc1)N1CCN(c2ccccc2F)CC1	3.2	0.5	0.0268	-5.41*
C=CCn1nnc2sc3c(c2c1=O)CCC(C)C3 (stereo unspecified)	2.5	4.3	-0.653	-0.114
CC1=C(C)CS(=O)N(S(=O)(=O)c2ccccc2)C1 (stereo unspecified)	1.7	2.2	-0.0142	-7.88*
CCOCCCNc1nc2c(C)cccn2c(=O)c1/C=C1\SC(=S)N(CC(C)C)C1=O	43.6*	-4.6	.	.
CCCc1[nH]n(-c2nc3ccccc3s2)c(=O)c1C=NCCN1CCOCC1	3.6	2.0	0.0153	0.693
N#CC1=C(SCC(=O)NC2CC2)NC(=O)C(C#N)C12CCCCC2 (stereo unspecified)	-3.5	-3.6	-0.0191	-0.0382
O=C(CCC1CCCCC1)NCCN1C2=NC[C@@H](Cc3ccccc3)N2C[C@H]1Cc1ccc(O)cc1	.	.	0.00267	-2.19
Cc1nn(C)c(C)c1S(=O)(=O)N1CCC(C(=O)NC2CCCCC2)CC1	-4.8	2.1	-0.0176	0.198
CCOC(=O)C1CCN(C(c2cc3ccc(C)cc3[nH]c2=O)c2nnnn2C2CCCCC2)CC1 (stereo unspecified)	5.8	-3.2	0.52	-3.27
CCCc1cc(C(=O)Cc2ccc(C(=O)OCC)o2)c(O)cc1O	16.6	1.5	-0.157	-4.13*
CC(C)(C)OC(=O)N1CCN(C(=O)[C@H](Cc2ccc(O)cc2)n2cc(CCO)nn2)CC1	.	.	0.0108	-0.485
COc1ccccc1Nc1nc(N)nc(CN2CCN(Cc3ccccc3)CC2)n1	-2.3	4.2	1.48	-0.0376
O=C(c1ccccc1)N1CCN(c2ccccc2F)CC1	10.3	1.0	0.0249	-0.705
O=P(OC1CCCCC1)(OC1CCCCC1)C(O)c1ccccc1 (stereo unspecified)	-0.8	-3.0	0.106	-2.34
COc1cc(/C=C2\S/C(=N/S(=O)(=O)c3ccc(C)cc3)NC2=O)c([N+](=O)[O-])cc1OC	17.2	-2.9	0.317	-5.27*
Cc1c(-n2cc(C(=O)c3ccccc3O)cc(C#N)c2=O)c(=O)n(-c2ccccc2)n1C	57.2*	-2.3	.	.
Clc1ccc(COc2ccccn2)c(Cl)c1	3.2	-2.1	-1.1	0.0398
COc1ccc(Cn2nnnc2C(C(C)C)N(Cc2ccco2)Cc2cccs2)cc1 (stereo unspecified)	9.0	5.3	-0.273	-3.86*
COc1ccc(NC(=O)CN2CCN(CC(=O)Nc3ccccc3Cl)CC2)cc1Cl	10.9	-2.7	0.969	-1.75
Cc1cccc(-n2ncc3c(N4CCC(C)CC4)ncnc32)c1	11.0	-2.6	0.113	-1.04
O=C(CCCn1c(=O)[nH]c2cc(Cl)ccc2c1=O)NC1CCCCCC1	1.4	-2.1	-0.61	2.67
O=C(CSc1nc2cc(Cl)ccc2s1)c1cc2ccccc2o1	68.3*	-4.0	.	.
Cc1ccc(C(=O)Nc2cc(C)c(OCC(=O)N3CCOCC3)c(C)c2)cc1	10.4	5.9	2.26*	0.559
CCOC(=O)c1cc2oc(C(c3nnnn3C3CCCCC3)N3CCOCC3)cc2[nH]1 (stereo unspecified)	6.4	3.6	1.32	-3.51*
COc1ccc(OC)c(NC(=O)CSCc2cnn(-c3ccccc3)c2-n2cccc2)c1	4.5	7.6	-0.492	-9.09*

Bioassay records from PubChem.
